Test results published in ChEMBL document CHEMBL4266027, “Cyanobufalins: Cardioactive Toxins from Cyanobacterial Blooms” (J Nat Prod, 2018).

Columns and labels:
HeLa = test: Cytotoxicity against human HeLa cells assessed as decrease in cell viability after 72 hrs by MTS assay; format: functional, cell-based
In short: (§1)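 Cell proliferation assay using the MTS reagent. Compounds were tested as a dilution series, and EC50 values were derived from the concentration–response data.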

Cardiac muscle cell [1] = test: Toxicity in human inducible pluripotent stem cell derived cardiomyocytes assessed as change in beating amplitude at 8 nM after 24 hrs; format: cell-based; conditions: 0.008 µM
In short: (§2)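 Human iPSC-derived cardiomyocytes (Cor.4U) were grown to stable beating cultures and monitored by impedance in real time with 20 s recordings. Compounds were given as a dilution series from 0.32 nM to 5 μM, dosed twice 24 h apart, with monitoring over 48 h. Beating amplitude was taken from each negative peak to the following positive peak and reported as % change.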

MES-SA/Dx5 = test: Cytotoxicity against human MES-SA/Dx5 cells assessed as decrease in cell viability after 72 hrs by MTS assay; format: functional, cell-based; conditions: MES-SA/Dx5, 72 h; in short: as §1
PANC-1 = test: Cytotoxicity against human PANC1 cells assessed as decrease in cell viability after 72 hrs by MTS assay; format: functional, cell-based; conditions: PANC-1, 72 h; in short: as §1
HCT-116 = test: Cytotoxicity against human HCT116 cells assessed as decrease in cell viability after 72 hrs by MTS assay; format: functional, cell-based; conditions: HCT-116, 72 h; in short: as §1
Cardiac muscle cell [2] = test: Toxicity in human inducible pluripotent stem cell derived cardiomyocytes assessed as change in beating amplitude at 1.6 nM after 48 hrs; format: cell-based; conditions: 0.0016 µM; in short: as §2
A549 = test: Cytotoxicity against human A549 cells assessed as decrease in cell viability after 72 hrs by MTS assay; format: functional, cell-based; conditions: A549, 72 h; in short: as §1
Cardiac muscle cell [3] = test: Toxicity in human inducible pluripotent stem cell derived cardiomyocytes assessed as change in beating amplitude at 8 nM after 8 mins; format: cell-based; conditions: 0.008 µM
In short: (§3)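 Cor.4U hiPSC-derived cardiomyocytes grown to stable beating cultures, then monitored by impedance in RTCA Cardio plates with 20 s recordings. Compounds tested as a dilution series from 0.32 nM to 5 μM, dosed twice 24 h apart, followed over 48 h. Beating amplitude is taken from each negative peak to the next positive peak and reported as percent change.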

Cardiac muscle cell [4] = test: Toxicity in human inducible pluripotent stem cell derived cardiomyocytes assessed as change in beating amplitude at 1.6 nM after 33 mins; format: cell-based; conditions: 0.55 h, 0.0016 µM; in short: as §2
BT-474 = test: Cytotoxicity against human BT474 cells assessed as decrease in cell viability after 72 hrs by MTS assay; format: functional, cell-based; conditions: BT-474, 72 h; in short: as §1
U-87 MG = test: Cytotoxicity against human U87MG cells assessed as decrease in cell viability after 72 hrs by MTS assay; format: functional, cell-based, U-87MG ATCC; in short: as §1
Cardiac muscle cell [5] = test: Toxicity in human inducible pluripotent stem cell derived cardiomyocytes assessed as change in beating amplitude at 8 nM after 33 mins; format: cell-based; conditions: 0.55 h, 0.008 µM; in short: as §2
Cardiac muscle cell [6] = test: Toxicity in human inducible pluripotent stem cell derived cardiomyocytes assessed as change in beating amplitude at 40 nM after 66 mins; format: cell-based; conditions: 1.1 h, 0.04 µM; in short: as §2
BXPC-3 = test: Cytotoxicity against human BxPC3 cells assessed as decrease in cell viability after 72 hrs by MTS assay; format: functional, cell-based; conditions: BXPC-3, 72 h; in short: as §1
DU-145 = test: Cytotoxicity against human DU145 cells assessed as decrease in cell viability after 72 hrs by MTS assay; format: functional, cell-based; conditions: DU-145, 72 h; in short: as §1
Cardiac muscle cell [7] = test: Toxicity in human inducible pluripotent stem cell derived cardiomyocytes assessed as change in beating amplitude at 0.32 nM after 36 hrs; format: cell-based; conditions: 0.00032 µM; in short: as §2
MCF7 = test: Cytotoxicity against human MCF7 cells assessed as decrease in cell viability after 72 hrs by MTS assay; format: functional, cell-based; conditions: MCF7, 72 h; in short: as §1
NCI-H1975 = test: Cytotoxicity against human NCI-H1975 cells assessed as decrease in cell viability after 72 hrs by MTS assay; format: functional, cell-based; conditions: NCI-H1975, 72 h; in short: as §1
786-0 = test: Cytotoxicity against human 786-O cells assessed as decrease in cell viability after 72 hrs by MTS assay; format: functional, cell-based; conditions: 786-0, 72 h; in short: as §1
Cardiac muscle cell [8] = test: Toxicity in human inducible pluripotent stem cell derived cardiomyocytes assessed as change in beating amplitude at 8 nM after 12 hrs; format: cell-based; conditions: 0.008 µM; in short: as §2
THP-1 = test: Cytotoxicity against human THP1 cells assessed as decrease in cell viability after 72 hrs by MTS assay; format: functional, cell-based; conditions: THP-1, 72 h; in short: as §1
Cardiac muscle cell [9] = test: Toxicity in human inducible pluripotent stem cell derived cardiomyocytes assessed as change in beating amplitude at 1.6 nM after 12 hrs; format: cell-based; conditions: 0.0016 µM; in short: as §2
Cardiac muscle cell [10] = test: Toxicity in human inducible pluripotent stem cell derived cardiomyocytes assessed as change in beating amplitude at 8 nM after 4 hrs; format: cell-based; conditions: 0.008 µM; in short: as §3
Cardiac muscle cell [11] = test: Toxicity in human inducible pluripotent stem cell derived cardiomyocytes assessed as change in beating amplitude at 0.32 nM after 48 hrs; format: cell-based; conditions: 0.00032 µM; in short: as §2
Cardiac muscle cell [12] = test: Toxicity in human inducible pluripotent stem cell derived cardiomyocytes assessed as change in beating amplitude at 0.32 nM after 8 mins; format: cell-based; conditions: 0.00032 µM; in short: as §2
Cardiac muscle cell [13] = test: Toxicity in human inducible pluripotent stem cell derived cardiomyocytes assessed as change in beating amplitude at 0.32 nM after 12 hrs; format: cell-based; conditions: 0.00032 µM; in short: as §2
Cardiac muscle cell [14] = test: Toxicity in human inducible pluripotent stem cell derived cardiomyocytes assessed as increase in beating amplitude at 8 nM up to 48 hrs; format: cell-based; conditions: 0.008 µM; in short: as §3
CCRF S-180 = test: Cytotoxicity against mouse S180 cells assessed as decrease in cell viability after 72 hrs by MTS assay; format: functional, cell-based; conditions: CCRF S-180, 72 h; in short: as §1
LoVo = test: Cytotoxicity against human LoVo cells assessed as decrease in cell viability after 72 hrs by MTS assay; format: functional, cell-based; in short: as §1
HT-1080 = test: Cytotoxicity against human HT1080 cells assessed as decrease in cell viability after 72 hrs by MTS assay; format: functional, cell-based; conditions: HT-1080, 72 h; in short: as §1
Cardiac muscle cell [15] = test: Toxicity in human inducible pluripotent stem cell derived cardiomyocytes assessed as change in beating amplitude at 1.6 nM after 24 hrs; format: cell-based; conditions: 0.0016 µM; in short: as §2
MES-SA = test: Cytotoxicity against human MESSA cells assessed as decrease in cell viability after 72 hrs by MTS assay; format: functional, cell-based; in short: as §1
HepG2 = test: Cytotoxicity against human HepG2 cells assessed as decrease in cell viability after 72 hrs by MTS assay; format: functional, cell-based; conditions: HepG2, 72 h; in short: as §1
HUVEC = test: Cytotoxicity against human HUVEC cells assessed as decrease in cell viability after 72 hrs by MTS assay; format: cell-based; in short: as §1
Cardiac muscle cell [16] = test: Toxicity in human inducible pluripotent stem cell derived cardiomyocytes assessed as change in beating amplitude at 1.6 nM after 4 hrs; format: cell-based; conditions: 0.0016 µM; in short: as §2
[17] = Cytotoxicity against human LOX cells assessed as decrease in cell viability after 72 hrs by MTS assay; format: functional, cell-based; in short: as §1
Cardiac muscle cell [18] = test: Toxicity in human inducible pluripotent stem cell derived cardiomyocytes assessed as change in beating amplitude at 1.6 nM after 8 mins; format: cell-based; conditions: 0.0016 µM; in short: as §2
Cardiac muscle cell [19] = test: Toxicity in human inducible pluripotent stem cell derived cardiomyocytes assessed as change in beating amplitude at 0.32 nM after 33 mins; format: cell-based; conditions: 0.55 h, 0.00032 µM; in short: as §2
Cardiac muscle cell [20] = test: Toxicity in human inducible pluripotent stem cell derived cardiomyocytes assessed as change in beating amplitude at 0.32 nM after 66 mins; format: cell-based; conditions: 1.1 h, 0.00032 µM; in short: as §2
MRC5 = test: Cytotoxicity against human MRC5 cells assessed as decrease in cell viability after 72 hrs by MTS assay; format: cell-based; conditions: MRC5, 72 h; in short: as §1
MDA-MB-468 = test: Cytotoxicity against human MDA-MB-468 cells assessed as decrease in cell viability after 72 hrs by MTS assay; format: functional, cell-based; conditions: MDA-MB-468, 72 h; in short: as §1
Daudi = test: Cytotoxicity against human Daudi cells assessed as decrease in cell viability after 72 hrs by MTS assay; format: functional, cell-based; in short: as §1
Cardiac muscle cell [21] = test: Toxicity in human inducible pluripotent stem cell derived cardiomyocytes assessed as change in beating amplitude at 0.32 nM after 4 hrs; format: cell-based; conditions: 0.00032 µM; in short: as §2
MV4-11 = test: Cytotoxicity against human MV411 cells assessed as decrease in cell viability after 72 hrs by MTS assay; format: functional, cell-based; conditions: MV4-11, 72 h; in short: as §1
Cardiac muscle cell [22] = test: Toxicity in human inducible pluripotent stem cell derived cardiomyocytes assessed as change in beating amplitude at 40 nM after 8 mins; format: cell-based; conditions: 0.04 µM; in short: as §2
Cardiac muscle cell [23] = test: Toxicity in human inducible pluripotent stem cell derived cardiomyocytes assessed as change in beating amplitude at 40 nM after 33 mins; format: cell-based; conditions: 0.55 h, 0.04 µM; in short: as §2
Cardiac muscle cell [24] = test: Toxicity in human inducible pluripotent stem cell derived cardiomyocytes assessed as change in beating amplitude at 1.6 nM after 66 mins; format: cell-based; conditions: 1.1 h, 0.0016 µM; in short: as §2
SK-OV-3 = test: Cytotoxicity against human SKOV3 cells assessed as decrease in cell viability after 72 hrs by MTS assay; format: functional, cell-based; conditions: SK-OV-3, 72 h; in short: as §1
Cardiac muscle cell [25] = test: Toxicity in human inducible pluripotent stem cell derived cardiomyocytes assessed as change in beating amplitude at 8 nM after 66 mins; format: cell-based; conditions: 1.1 h, 0.008 µM; in short: as §3
Cardiac muscle cell [26] = test: Toxicity in human inducible pluripotent stem cell derived cardiomyocytes assessed as change in beating amplitude at 1.6 nM after 36 hrs; format: cell-based; conditions: 0.0016 µM; in short: as §2
Cardiac muscle cell [27] = test: Toxicity in human inducible pluripotent stem cell derived cardiomyocytes assessed as increase in beating amplitude at >= 40 nM up to 48 hrs; format: cell-based; in short: as §3
NCI-N87 = test: Cytotoxicity against human NCI-N87 cells assessed as decrease in cell viability after 72 hrs by MTS assay; format: functional, cell-based; conditions: NCI-N87, 72 h; in short: as §1
H22 = test: Cytotoxicity against mouse H22 cells assessed as decrease in cell viability after 72 hrs by MTS assay; format: functional, cell-based; conditions: H22, 72 h; in short: as §1
Cardiac muscle cell [28] = test: Toxicity in human inducible pluripotent stem cell derived cardiomyocytes assessed as change in beating amplitude at 0.32 nM after 24 hrs; format: cell-based; conditions: 0.00032 µM; in short: as §2

## CC1(C)[C@@H](OC(N)=O)C=C[C@]2(C=O)[C@H]3CC[C@]4(C)[C@@H](c5ccc(=O)oc5)[C@@H](Cl)C[C@]4(O)C3=CC[C@@H]12
HeLa
  EC50: 4.7 nM
Cardiac muscle cell [1]
  Activity: -59%
MES-SA/Dx5
  EC50: 5.8 nM
PANC-1
  EC50: 2.1 nM
HCT-116
  EC50: 6 nM
Cardiac muscle cell [2]
  Activity: -20%
A549
  EC50: 3.7 nM
Cardiac muscle cell [3]
  Activity: 3.9%
Cardiac muscle cell [4]
  Activity: -2.1%
BT-474
  EC50: 3.7 nM
U-87 MG
  EC50: 5.7 nM
Cardiac muscle cell [5]
  Activity: 7.5%
Cardiac muscle cell [6]
  Activity: -94%
BXPC-3
  EC50: 5.7 nM
DU-145
  EC50: 5.2 nM
Cardiac muscle cell [7]
  Activity: 57%
MCF7
  EC50: 15 nM
NCI-H1975
  EC50: 3.1 nM
786-0
  EC50: 2.3 nM
Cardiac muscle cell [8]
  Activity: -18%
THP-1
  EC50: 4.3 nM
Cardiac muscle cell [9]
  Activity: 3.3%
Cardiac muscle cell [10]
  Activity: -19%
Cardiac muscle cell [11]
  Activity: 30%
Cardiac muscle cell [12]
  Activity: -2.7%
Cardiac muscle cell [13]
  Activity: 23%
Cardiac muscle cell [14]
  Activity: Toxic
CCRF S-180
  EC50: > 20000 nM
LoVo
  EC50: 5.6 nM
HT-1080
  EC50: 5.4 nM
Cardiac muscle cell [15]
  Activity: 2.8%
MES-SA
  EC50: 6.8 nM
HepG2
  EC50: 5.8 nM
HUVEC
  EC50: 9.7 nM
Cardiac muscle cell [16]
  Activity: 9.7%
[17]
  EC50: 3.7 nM
Cardiac muscle cell [18]
  Activity: -1.9%
Cardiac muscle cell [19]
  Activity: 0.7%
Cardiac muscle cell [20]
  Activity: -1.9%
MRC5
  EC50: 2.4 nM
MDA-MB-468
  EC50: 7 nM
Daudi
  EC50: 3.3 nM
Cardiac muscle cell [21]
  Activity: 19%
MV4-11
  EC50: 6.3 nM
Cardiac muscle cell [22]
  Activity: 2.6%
Cardiac muscle cell [23]
  Activity: 13%
Cardiac muscle cell [24]
  Activity: 2.6%
SK-OV-3
  EC50: 6 nM
Cardiac muscle cell [25]
  Activity: 14%
Cardiac muscle cell [26]
  Activity: 11%
Cardiac muscle cell [27]
  Activity: Toxic
NCI-N87
  EC50: 5.8 nM
H22
  EC50: 4600 nM
Cardiac muscle cell [28]
  Activity: 30%
